The results in this text go back to ChEMBL document CHEMBL1148012, “Synthesis, inhibition and binding of simple non-nitrogen inhibitors of monoamine transporters” (Bioorg Med Chem, 2007).

Holding throughout (format): cell membranes, COS-1
In test [1] the target is Sodium-dependent dopamine transporter (Homo sapiens, UniProt Q01959). The experiment in a line: Displacement of [125I]RTI55 from human DAT expressed in COS1 cell membrane. In a few lines: (§1)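 Membranes from COS-1 cells stably transfected with hDAT or hSERT (pIRES, blasticidin selection), homogenised and washed, resuspended in PBSCM. Filtration onto PEI-soaked GF/B filters, scintillation counting.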
Sodium-dependent dopamine transporter, sequence (Q01959 whole entry): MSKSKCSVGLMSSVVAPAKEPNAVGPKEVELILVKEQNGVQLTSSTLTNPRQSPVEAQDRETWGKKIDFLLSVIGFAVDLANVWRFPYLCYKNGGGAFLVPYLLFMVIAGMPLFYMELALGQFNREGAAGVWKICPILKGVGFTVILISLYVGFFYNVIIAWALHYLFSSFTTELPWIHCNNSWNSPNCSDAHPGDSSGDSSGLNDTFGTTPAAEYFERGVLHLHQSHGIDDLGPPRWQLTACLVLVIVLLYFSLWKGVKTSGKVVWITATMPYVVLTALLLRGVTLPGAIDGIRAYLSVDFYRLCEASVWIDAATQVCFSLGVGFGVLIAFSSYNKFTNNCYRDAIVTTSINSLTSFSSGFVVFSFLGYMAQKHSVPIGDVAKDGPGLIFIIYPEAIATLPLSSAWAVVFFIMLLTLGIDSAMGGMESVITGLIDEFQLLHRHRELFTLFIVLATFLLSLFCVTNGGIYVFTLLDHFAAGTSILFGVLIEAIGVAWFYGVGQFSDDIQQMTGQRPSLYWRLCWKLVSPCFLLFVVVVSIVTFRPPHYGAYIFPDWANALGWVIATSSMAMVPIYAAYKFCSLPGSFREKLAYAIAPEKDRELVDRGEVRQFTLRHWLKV
(In general: In a radioligand displacement assay an active substance lowers the binding of a labelled ligand.)

In test [2] the target is Sodium-dependent serotonin transporter (Homo sapiens, UniProt P31645). Kind of test: Displacement of [125I]RTI55 from human SERT expressed in COS1 cell membrane. A digest of the protocol:
as §1

The target in test [3] is Sodium-dependent noradrenaline transporter (Homo sapiens, UniProt P23975). Kind of test: Displacement of [125I]RTI55 from human NET expressed in COS1 cell membrane.
Sodium-dependent noradrenaline transporter, sequence (P23975 whole entry): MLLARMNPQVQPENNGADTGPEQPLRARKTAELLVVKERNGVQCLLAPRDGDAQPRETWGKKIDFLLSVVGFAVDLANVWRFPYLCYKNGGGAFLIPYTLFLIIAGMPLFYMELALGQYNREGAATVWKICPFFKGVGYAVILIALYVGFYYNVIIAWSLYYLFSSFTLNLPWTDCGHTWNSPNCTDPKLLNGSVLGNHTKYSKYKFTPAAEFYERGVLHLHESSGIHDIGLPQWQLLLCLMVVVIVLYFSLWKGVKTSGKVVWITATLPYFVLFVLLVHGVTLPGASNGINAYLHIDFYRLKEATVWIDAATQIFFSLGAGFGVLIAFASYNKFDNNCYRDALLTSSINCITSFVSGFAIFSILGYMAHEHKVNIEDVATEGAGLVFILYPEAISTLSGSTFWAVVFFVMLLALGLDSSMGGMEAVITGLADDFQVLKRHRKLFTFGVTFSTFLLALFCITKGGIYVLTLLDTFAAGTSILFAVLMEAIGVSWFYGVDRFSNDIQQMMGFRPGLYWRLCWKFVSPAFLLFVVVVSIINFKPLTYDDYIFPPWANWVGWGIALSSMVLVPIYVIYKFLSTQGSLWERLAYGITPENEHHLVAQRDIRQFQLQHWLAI

Sodium-dependent serotonin transporter, sequence (P31645 whole entry): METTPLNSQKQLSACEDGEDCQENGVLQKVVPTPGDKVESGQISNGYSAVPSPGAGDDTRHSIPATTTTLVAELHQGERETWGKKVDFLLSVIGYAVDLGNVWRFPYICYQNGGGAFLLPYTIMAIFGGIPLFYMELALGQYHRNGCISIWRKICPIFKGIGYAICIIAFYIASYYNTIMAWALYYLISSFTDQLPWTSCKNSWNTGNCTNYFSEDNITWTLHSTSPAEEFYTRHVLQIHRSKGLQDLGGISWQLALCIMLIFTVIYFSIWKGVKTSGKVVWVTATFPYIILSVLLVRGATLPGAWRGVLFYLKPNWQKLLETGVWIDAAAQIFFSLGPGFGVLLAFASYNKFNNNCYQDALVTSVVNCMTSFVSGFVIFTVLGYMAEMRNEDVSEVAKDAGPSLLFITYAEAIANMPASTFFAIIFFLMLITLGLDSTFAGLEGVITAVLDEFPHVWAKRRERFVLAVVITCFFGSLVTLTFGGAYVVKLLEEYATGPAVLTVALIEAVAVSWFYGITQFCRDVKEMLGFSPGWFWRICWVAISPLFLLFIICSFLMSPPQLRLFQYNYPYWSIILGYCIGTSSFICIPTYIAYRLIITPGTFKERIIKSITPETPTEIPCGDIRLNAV

Usually Ki stands for a measure of affinity in units of concentration, obtained from inhibition or displacement. Read a high Ki as weaker binding. `COC(=O)C1=C(c2ccc(-c3ccccc3)cc2)CCCC1`: the results for the Ki in test [1], in test [2] and in test [3] were 264 µM, 841 µM and 215 µM, respectively.

Consider `COC(=O)c1ccccc1-c1ccc2ccccc2c1`, for which the Ki was 4.06 µM in test [1], 620 µM in test [2] and 46.7 µM in test [3].

On to `COC(=O)C1=C(c2ccc(S(C)(=O)=O)cc2)CCC1`, for which affinity in test [2] was put at a Ki of 3390 µM.

Regarding `COC(=O)[C@@H]1CCCCC[C@@H]1c1ccc(-c2ccccc2)cc1`, the Ki in test [1] was determined as 313 µM; in test [2] it was 73 µM; in test [3], 51 µM.

Turning to `COC(=O)C1=C(c2ccc(C(C)(C)C)cc2)CCC1`, the Ki was 302 µM in test [1], 1460 µM in test [2] and 789 µM in test [3].

`COC(=O)[C@@H]1CCCC[C@@H]1c1ccc(-c2ccccc2)cc1`: the figures for the Ki in test [1], in test [2] and in test [3] were 830 µM, 390 µM and 658 µM, respectively.

As for `COC(=O)[C@@H]1CCCC[C@@H]1c1ccccc1`, the figures for the Ki in test [1], in test [2] and in test [3] were 975 µM, 1510 µM and 1360 µM, respectively.

With `COC(=O)[C@@H]1CN(C)CC[C@H]1c1ccccc1` (racemic), the figures for the Ki in test [1], in test [2] and in test [3] were 17.4 µM, 46.7 µM and 36.3 µM, respectively.

`COC(=O)C1=C(c2ccc3ccccc3c2)CCCCC1`: the Ki in test [1] was 392 µM; in test [2], 532 µM; in test [3] it was 68 µM.

For the compound `COC(=O)C1=C(c2cccc([N+](=O)[O-])c2)CCCC1`, the Ki is 239 µM in test [1], 28.7 µM in test [2] and 121 µM in test [3].

For `COC(=O)C1=C(c2ccc([N+](=O)[O-])cc2)CCC1`, the Ki in test [1] came to 6.54 µM; in test [2], 1140 µM; in test [3] it was 111 µM.

In the case of `COC(=O)C1=C(c2ccccc2)CCCC1`, the Ki stood at 630 µM in test [1], 668 µM in test [2] and 2500 µM in test [3].

Turning to `COC(=O)C1=C(c2cccc(C(F)(F)F)c2)CCCC1`, the Ki in test [1] came out at 1050 µM; in test [2] it was 5020 µM; in test [3], 2110 µM.

On to `COC(=O)[C@@H]1CN(C)CC[C@@H]1c1ccccc1` (racemic), for which the Ki in test [1] was determined as 8.51 µM; in test [2] it was 27 µM; in test [3], 35.2 µM.

Turning to `COC(=O)[C@@H]1CCCC[C@@H]1c1ccc(C(C)(C)C)cc1`, the Ki turned out to be 766 µM in test [1], 9120 µM in test [2] and 675 µM in test [3].

Regarding `COC(=O)C1=C(c2ccc(C(C)(C)C)cc2)CCCC1`, the Ki was found to be 605 µM in test [1], 2250 µM in test [2] and 1100 µM in test [3].

As to `COC(=O)C1=C(c2ccc(OC(F)(F)F)cc2)CCCC1`, the Ki in test [1] worked out at 1660 µM; in test [2], 4680 µM; in test [3], 2540 µM.

On to `COC(=O)[C@@H]1CN(C)CC[C@@H]1c1ccc(Cl)c(Cl)c1` (stereo in doubt), for which the Ki in test [1] was found to be 59.4 µM; in test [3], 41.6 µM.

With `COC(=O)C1=C(c2ccc(C(F)(F)F)cc2)CCCC1`, the values for the Ki in test [1], in test [2] and in test [3] were 590 µM, 4710 µM and 2020 µM, respectively.

`COC(=O)[C@@H]1CN(C)CC[C@@H]1c1ccc(I)cc1` (racemic): the Ki turned out to be 0.323 µM in test [1], 0.287 µM in test [2] and 0.855 µM in test [3].

Consider `COC(=O)[C@@H]1CCCC[C@@H]1c1ccc(C(F)(F)F)cc1`, for which the Ki in test [1] stood at 222 µM; in test [2], 185 µM; in test [3], 439 µM.

Consider `COC(=O)C1=C(c2ccc(C(C)(C)C)cc2)CCCCC1`, for which the Ki in test [1] came out at 884 µM; in test [2] it was 1040 µM; in test [3] it was 62 µM.

For the compound `COC(=O)[C@@H]1CCCCC[C@@H]1c1ccc(C(C)(C)C)cc1`, the figures for the Ki in test [1], in test [2] and in test [3] were 1140 µM, 1800 µM and 94 µM, respectively.

For `COC(=O)[C@@H]1CN(C)CC[C@@H]1c1ccc(Cl)c(Cl)c1` (stereo in doubt; 3a), the Ki in test [1] turned out to be 0.322 µM; in test [3] it was 3.91 µM.
